Calls of active or inactive are those of the source. The calls are words filed in the database; no cut-off is given here.

One data set deals with HepaRG. Kind of data set: Induction of CYP3A4 expression in human HepaRG cells at 0.1 to 10 uM incubated for 48 hrs by fluorescence based assay. Type of data set: functional, cell-based. The conditions noted are these: dose 0.1-10 µM. The essentials:
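Differentiated HepaRG cells treated for 48 h; CYP3A4-expressing cells visualized by fluorescence imaging at 20× magnification; n = 3 independent experiments, with n = 9 for untreated cells.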

The test system of another data set is Monocyte. Kind of data set: Cytotoxicity against human monocytes assessed as reduction in LDH release at 1 to 10 uM after 2 to 24 hrs by CytoTox96 nonradioactive assay. Type of data set: cell-based. The conditions noted are these: dose lower 1 µM, time lower 2 hrs, dose upper 10 µM, time upper 24 hrs. An outline of the steps:
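Monocytes at 4 × 10^5/mL in monocyte medium treated 2 or 24 h at 37 °C, 5% CO2, with 0.1% DMSO vehicle. LDH release measured by CytoTox 96 kit, with Triton X-100 (0.8%) defining maximum release.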
On the technique in general: LDH leaks from cells whose membrane has failed.

Data set [1] concerns the target T1, Prostaglandin G/H synthase 1 (Ovis aries) (UniProt P05979).
T1 sequence (whole entry): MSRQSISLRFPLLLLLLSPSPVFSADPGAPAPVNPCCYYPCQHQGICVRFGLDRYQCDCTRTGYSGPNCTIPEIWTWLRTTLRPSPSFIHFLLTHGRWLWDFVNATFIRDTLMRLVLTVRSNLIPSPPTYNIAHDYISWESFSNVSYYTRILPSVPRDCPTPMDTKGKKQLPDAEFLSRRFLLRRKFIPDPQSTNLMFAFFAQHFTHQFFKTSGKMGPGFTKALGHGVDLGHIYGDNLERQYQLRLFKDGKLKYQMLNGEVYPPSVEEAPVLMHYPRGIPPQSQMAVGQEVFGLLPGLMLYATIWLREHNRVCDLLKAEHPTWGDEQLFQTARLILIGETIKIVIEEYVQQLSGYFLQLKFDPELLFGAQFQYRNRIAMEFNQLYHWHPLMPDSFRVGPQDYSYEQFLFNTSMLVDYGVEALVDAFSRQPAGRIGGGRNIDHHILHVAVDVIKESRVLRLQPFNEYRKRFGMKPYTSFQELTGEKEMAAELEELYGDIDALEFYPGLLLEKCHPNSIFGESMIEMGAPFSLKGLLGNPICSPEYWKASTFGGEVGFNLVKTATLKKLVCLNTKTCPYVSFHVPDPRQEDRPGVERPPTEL
Briefly: Inhibition of ovine COX-1 assessed as reduction in 12-HHT formation at 10 uM using arachidonic acid as substrate preincubated for 6 mins followed by substrate addition by RPL-HPLC method.

Data set [2] addresses T2, Prostaglandin G/H synthase 2 (Homo sapiens) (UniProt P35354).
T2 sequence (whole entry): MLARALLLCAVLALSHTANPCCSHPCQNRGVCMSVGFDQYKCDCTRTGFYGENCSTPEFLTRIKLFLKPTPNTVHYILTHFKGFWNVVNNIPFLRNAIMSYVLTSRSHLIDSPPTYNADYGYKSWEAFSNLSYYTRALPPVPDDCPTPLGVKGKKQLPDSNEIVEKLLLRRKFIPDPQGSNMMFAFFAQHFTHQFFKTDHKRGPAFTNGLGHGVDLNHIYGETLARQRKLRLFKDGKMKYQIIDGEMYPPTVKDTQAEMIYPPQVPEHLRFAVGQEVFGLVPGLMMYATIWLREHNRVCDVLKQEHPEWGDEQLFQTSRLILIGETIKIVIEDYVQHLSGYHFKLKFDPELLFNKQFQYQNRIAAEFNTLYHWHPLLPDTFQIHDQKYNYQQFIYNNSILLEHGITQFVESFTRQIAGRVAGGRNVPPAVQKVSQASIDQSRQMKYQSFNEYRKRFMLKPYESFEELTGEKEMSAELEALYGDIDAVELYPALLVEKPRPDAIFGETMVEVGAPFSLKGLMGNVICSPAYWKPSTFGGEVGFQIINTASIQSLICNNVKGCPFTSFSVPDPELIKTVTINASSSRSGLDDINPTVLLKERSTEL
Briefly: Inhibition of recombinant human COX-2 assessed as reduction in 12-HHT formation at 10 uM using arachidonic acid as substrate preincubated for 6 mins followed by substrate addition by RPL-HPLC method.

Data set [3] concerns the target T3, Prostaglandin E synthase (Homo sapiens) (UniProt O14684).
T3 sequence (whole entry): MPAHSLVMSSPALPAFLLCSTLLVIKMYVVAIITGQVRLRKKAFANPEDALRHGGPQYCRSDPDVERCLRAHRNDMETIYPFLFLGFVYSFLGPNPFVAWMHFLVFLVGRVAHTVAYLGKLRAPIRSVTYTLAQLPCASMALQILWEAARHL
Kind of data set: Inhibition of mPEGS1 in pathogenic Escherichia coli-stimulated human macrophages M1 at 1 uM by UPLC-MS/MS analysis. The conditions noted are these: Macrophage. The essentials:
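M1 macrophages obtained by GM-CSF differentiation for 6 days, then LPS/IFN-γ polarization for 48 h. Treated with compound at 1 μM and stimulated with pathogenic E. coli; lipid mediator network profiled by metabololipidomics against vehicle.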

Data set [4] deals with Keratinocyte. Kind of data set: Antiinflammatory activity in cytokine cocktail-induced reconstructed human epidermis model assessed as reduction in IL-8 level at 5 to 25 uM after 4 days by ELISA. Type of data set: functional, cell-based. The conditions noted are these: dose 5-25 µM, time 4.0 day. An outline of the steps: (§1)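 Reconstructed human epidermis exposed to compound and stressed with a cytokine cocktail for 4 days. Readouts: IL-8 in growth medium, H&E morphology, transepidermal water loss, stratum corneum permeability to Lucifer yellow with DAPI nuclear stain, and surface pH. n = 2–3 independent experiments.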
A general note: ELISA stands for enzyme-linked immunosorbent assay.

Data set [5] has as its system Keratinocyte. Kind of data set: Antiinflammatory activity in cytokine cocktail-induced reconstructed human epidermis model assessed as improved skin barrier functions at 5 to 25 uM after 4 days. Type of data set: functional, cell-based. The conditions noted are these: dose 5-25 µM, time 4.0 day. The essentials:
as §1

Data set [6] in a line: Drug concentration in plasma of CD-1 mouse at 30 mg/kg, po after 30 mins. Type of data set: ADME, organism-based. The essentials:
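Oral dosing at 30 mg/kg in zymosan peritonitis; mice killed 30 min after zymosan injection. Compound concentrations measured in plasma and in peritoneal exudate.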

For `C/C(=C\CC/C(C)=C/CC[C@]1(C)CCc2c(C)c(O)c(C)c(C)c2O1)CCC=C(CO)CO`, in the data set on HepaRG, the result was inactive. For the same molecule, the Activity entry with Monocyte was “Toxic”. Besides, the inhibition result in data set [1], in data set [2] and in data set [3] was “inactive” each time. The outcome with Keratinocyte [4] and with Keratinocyte [5] was Active. Also, the concentration at 0.5 h in data set [6] was 20 nM.

(Values after ChEMBL document CHEMBL4834471 (J Med Chem, 2021).)
